Source: ChEMBL document CHEMBL5042548, “Multiparameter Optimization of Oxidative Phosphorylation Inhibitors for the Treatment of Pancreatic Cancer” (J Med Chem, 2022)
The source made the active and inactive calls. No cut-off for these calls is given here.

Key:
[1] = Initial plasma concentration in CD-1 mouse at 2 mg/kg, iv; assay type: ADME, organism-based
In short: (§1)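 Plasma PK in CD-1 mice after single i.v. (2 mg/kg) or p.o. (10 mg/kg) dosing. Parameters come from non-compartmental analysis. Bioavailability = (AUC_po×Dose_iv)/(AUC_iv×Dose_po)×100%. Terminal t1/2 is taken from ≥3 points in the terminal phase.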

BXPC-3 = assay: Cytotoxicity against human BXPC-3 cells assessed as inhibition of cell growth incubated for overnight in glucose-containing medium followed by compound addition and measured after 7 days by MTT assay; assay type: functional, cell-based; conditions: BXPC-3, 168 h
In short: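 7-day MTT in glucose medium (RPMI 1640 + 10% FBS). Seeding is 200 cells/well for MIA PaCa-2 and 300 cells/well for BxPC-3, overnight at 37 °C, 5% CO2, before compound. MTT 3 mg/mL is added for 4 h, then DMSO, and absorbance is read at 570 nm. IC50 is by nonlinear regression; ≥3 independent experiments.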

[2] = Oral bioavailability in CD-1 mouse at 10 mg/kg; assay type: ADME, organism-based; conditions: in vivo; in short: as §1
[3] = Inhibition of oxidative phosphorylation in human MIA PaCa-2 cells assessed as reduction in ATP production incubated for 24 hrs in galactose-containing medium by celltiter-glo luminescence cell viability assay; assay type: functional, cell-based; conditions: MIA PaCa-2, 24 h
In short: (§2)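 MIA PaCa-2 cells are seeded at 10000 cells/well in glucose RPMI + 10% FBS or in glucose-free RPMI + 10 mM galactose + 10% FBS. Total ATP is measured by CellTiter-Glo luminescence 24 h after compound. IC50 is by nonlinear regression; ≥3 independent experiments.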

[4] = Inhibition of oxidative phosphorylation complex I in human MIA PaCa-2 cells assessed as reduction in NAD+/NADH ratio incubated for 48 hrs in glucose-containing medium by NAD/NADH-Glo assay; assay type: cell-based; conditions: MIA PaCa-2, 48 h
In short: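 MIA PaCa-2 cells at 5×10^3/well are treated next day for 48 h in RPMI 1640 + 10% FBS. After a PBS wash, cells are lysed with bicarbonate buffer/1% DTAB. Lysate is split: NAD+ with 0.4 N HCl at 60 °C for 15 min, NADH heated directly, then neutralized. NAD/NADH-Glo luminescence is read after 30 min. IC50 is by nonlinear regression.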

[5] = Clearance in CD-1 mouse at 10 mg/kg, po; assay type: ADME, organism-based; conditions: in vivo; in short: as §1
[6] = Inhibition of oxidative phosphorylation in human MIA PaCa-2 cells assessed as reduction in ATP production incubated for 24 hrs in glucose-containing medium by celltiter-glo luminescence cell viability assay; assay type: functional, cell-based; conditions: MIA PaCa-2, 24 h; in short: as §2
[7] = Terminal elimination half life in CD-1 mouse at 10 mg/kg, po; assay type: ADME, organism-based; conditions: in vivo, read-out: LambdaZ (converted); in short: as §1
[8] = AUC (0 to infinity) in CD-1 mouse at 10 mg/kg, po; assay type: ADME, organism-based; design: route oral, time infinity, dose 10 mg/kg; conditions: in vivo; in short: as §1
MIA PaCa-2 [9] = assay: Cytotoxicity against human MIA PaCa-2 cells assessed as inhibition of cell growth incubated for overnight in glucose-containing medium followed by compound addition and measured after 3 days by MTT assay; assay type: functional, cell-based; conditions: MIA PaCa-2, 72 h
In short: (§3)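 MIA PaCa-2 3-day MTT in glucose medium (RPMI 1640 + 10% FBS) or galactose medium (glucose-free RPMI + 10 mM galactose + 10% FBS). Galactose wells are seeded at 8000 cells/well. MTT read-out is at 570 nm after DMSO solubilization. IC50 is by nonlinear regression; ≥3 independent experiments.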

Panc02 = assay: Antitumor activity against Panc02 cells allografted in C57BL/6 mouse syngeneic model assessed as tumor growth inhibition at 10 mg/kg, po administered once daily for 28 days and measured twice per week; assay type: functional, organism-based; conditions: time 28.0 day
In short: (§4)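 Female C57BL/6 mice, 6-10 weeks old, get 5×10^6 Pan02 cells s.c. in the right flank and are randomized at ~100 mm3 (n = 5/group). Dosing is daily for 28 days. Vehicle is 10% DMSO/50% PG/40% saline, except 15 mg/kg uses 10% DMSO/60% PG/30% saline. Caliper volume (length×width²)/2 and body weight are recorded twice weekly.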

[10] = Toxicity in C57BL/6 mouse allografted with mouse Panc02 cells assessed as body weight loss at 10 mg/kg, po administered once a day for 28 days and measured twice per week; assay type: organism-based; conditions: in vivo, 672 h, time 28 day; in short: as §4
[11] = Toxicity in C57BL/6 mouse allografted with mouse Panc02 cells assessed as drug tolerability at 10 mg/kg, po administered once a day for 28 days; assay type: organism-based; conditions: in vivo, 672 h, time 28 day
[12] = Metabolic stability in human liver microsomes assessed as half life at 10 uM measured up to 60 mins in presence of NADPH by LC-MS/MS analysis; assay type: ADME, Microsome; conditions: liver microsomes
[13] = AUC(0 to t) in CD-1 mouse at 2 mg/kg, iv; assay type: ADME, organism-based; design: dose 2 mg/kg; conditions: in vivo; in short: as §1
[14] = Volume of distribution at steady state in CD-1 mouse at 2 mg/kg, iv; assay type: ADME, organism-based; conditions: in vivo, read-out: Vdss; in short: as §1
[15] = Terminal elimination half life in CD-1 mouse at 2 mg/kg, iv; assay type: ADME, organism-based; conditions: in vivo, read-out: LambdaZ (converted); in short: as §1
MIA PaCa-2 [16] = assay: Cytotoxicity against human MIA PaCa-2 cells assessed as inhibition of cell growth incubated for overnight in galactose-containing medium followed by compound addition and measured after 3 days by MTT assay; assay type: functional, cell-based; conditions: MIA PaCa-2, 72 h; in short: as §3
[17] = AUC (0 to infinity) in CD-1 mouse at 2 mg/kg, iv; assay type: ADME, organism-based; design: route intravenous, time infinity, dose 2 mg/kg; conditions: in vivo; in short: as §1
[18] = Metabolic stability in mouse liver microsomes assessed as half life at 10 uM measured up to 60 mins in presence of NADPH by LC-MS/MS analysis; assay type: ADME, Microsome; conditions: liver microsomes
[19] = Clearance in CD-1 mouse at 2 mg/kg, iv; assay type: ADME, organism-based; conditions: in vivo; in short: as §1
[20] = AUC(0 to t) in CD-1 mouse at 10 mg/kg, po; assay type: ADME, organism-based; design: dose 10 mg/kg; conditions: in vivo; in short: as §1

Compound: CC(C)S(=O)(=O)c1ccc(S(=O)(=O)N2CCC[C@@H](C(=O)N3CCC(F)(F)CC3)C2)cc1
- C0 [1]: 354 ng/mL
- IC50 (BXPC-3): 50 nM
- F [2]: 11.3%
- IC50 [3]: 11 nM
- IC50 [4]: 3.6 nM
- CL/F [5]: 835 mL/min/kg
- IC50 [6]: > 3000 nM
- half-life [7]: 3.06 h
- AUC(0-inf) [8]: 0.417 µM·h
- IC50 (MIA PaCa-2 [9]): > 3000 nM
- Activity (Panc02): Active
- Activity [10]: Non-Toxic
- Activity [11]: Non-Toxic
- half-life at 10 µM [12]: > 1 h
- AUC(0-t) [13]: 0.65 µM·h
- Vd [14]: 5.2 L/kg
- half-life [15]: 1.42 h
- IC50 (MIA PaCa-2 [16]): 9.1 nM
- AUC(0-inf) [17]: 0.657 µM·h
- half-life at 10 µM [18]: > 1 h
- clearance [19]: 106 mL/min/kg
- AUC(0-t) [20]: 0.368 µM·h
